CRFBP-R2 block: antagonists of CRF-binding protein/CRF-R2 receptor complex; HEK293 CRF-R2/CRF-BP, CRF-induced calcium fluorescence; actives 0.59% (n = 350,000); AID 588475; inhibition, % at 11.8 µM;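 active = inhibition of the ligand-induced calcium signal above about 50% at the single tested concentration, limit read from the data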
TRPN1 ag: zebrafish TRPN1 (NompC) channel agonism; AID 1424; HEK293 zebrafish TRPN1-YFP, Fluo-8 calcium fluorescence; 100% = response to 87 µM carbachol; activation, % at 3 µM; actives 0.18% (n = 220,000);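 active = activation above its plate's cutoff, the mean activation of test wells on that plate plus 3 SD, cut at about 19% in these data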;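 also: 0% = DMSO alone and 100% = 87 µM carbachol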
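System: zebrafish TRPN1-YFP in HEK293 cells / Dosing: 3 µM single point / Timing: dye loading 1 h at 37 °C, then 30 min room temperature / Signal: Fluo-8 calcium fluorescence, excitation 470-495 nm, emission 515-575 nm / Read-out basis: percent activation from peak over basal fluorescence ratio, control-normalized / Control set: high carbachol 87 µM, low DMSO alone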
CRFBP-R2 agonist: CRF-BP/CRF-R2 complex agonism. actives 0.46% (n = 350,000). AID 588473. activation, % at 13.2 µM. HEK293 CRF-R2/CRF-BP, calcium dye fluorescence (FLIPR); percent of saturating CRF peptide response;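 active = activation of at least 50%, plus an integration ratio under a set limit after plate pattern correction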;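 also: plate controls were neutral control wells without compound for no effect and CRF at EC100 for full effect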
TRPML3 agonist: agonists of human TRPML3 channel; HEK293 TRPML3-YFP, Fluo-8 calcium fluorescence; 100% = the carbachol control signal; activation, % at 3 µM; AID 1448; actives 0.29% (n = 220,000); Q8TDD5;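 active = activation above its plate's cutoff, the mean activation of the plate's test wells plus 3 SD, cut at about 12% in these data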;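 also: 0% = DMSO only wells and 100% = carbachol wells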
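Test system: HEK293 cells stably carrying human TRPML3-YFP; Doses: single dose, 3 µM final nominal compound, 0.3% DMSO final; Schedule: dye loading 1 h 37 °C then 30 min ambient, 125 s read; Technique: Fluo-8 calcium fluorescence; Benchmarks: high control carbachol 87 µM, low control DMSO.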
VIM-2 inhibitor: inhibitors of Pseudomonas aeruginosa VIM-2 metallo-beta-lactamase. purified VIM-2, nitrocefin hydrolysis, epi-absorbance fluorescence. actives 0.89% (n = 290,000). inhibition, % at 5.6 µM;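 active = inhibition above the mean of all tested compounds plus 3 SD, cutoff set per screening run, cut at about 7.5% in these data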;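 also: red hydrolysis product quenches plate fluorescence so inhibitors raise well fluorescence; 0% = enzyme with DMSO and 100% = DMSO without enzyme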
IMP-1 inh: blocks Pseudomonas aeruginosa IMP-1 metallo-beta-lactamase. purified IMP-1, nitrocefin hydrolysis, epi-absorbance fluorescence. inhibition, % at 5.6 µM. actives 0.45% (n = 290,000). AID 1556;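 active = inhibition above the mean plus 3 SD of all compounds in the same screening run, cut at about 4.5% in these data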;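 also: 0% = IMP-1 with DMSO and 100% = DMSO wells lacking enzyme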
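system = purified recombinant IMP-1 beta-lactamase | amount = 0.2 nM IMP-1, as dispensed | medium = HEPES buffer pH 7.1 with ZnSO4 and Brij 35 | times = 25 °C, 15 min preincubation, 25 min reaction | detection = plate fluorescence quenching by hydrolysis product, ex 480/em 530 nm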
Starred values were filed as active, the others as inactive; . = no result given; + = active, no number. The list is not random: actives were taken first. Their share in the collection is about 2.1%.

SMILES	CRFBP-R2 block	TRPN1 ag	CRFBP-R2 agonist	TRPML3 agonist	VIM-2 inhibitor	IMP-1 inh
Cc1ccc(N/C(N)=N/c2nc3c(c(=O)[nH]2)CCCC3)c(C)c1	-10	1	-1	1	-1	5.0*
Cc1ccccc1C(=O)NC1CCN(C(=O)N(c2ccccc2)c2ccccc2)CC1	-18	1	0	1	0	4.6*
CC1C/C(=N\NC(=O)c2cccnc2)CC(C)(C)C1 (centres undefined)	-1	0	0	1	1	-2
Cc1ccc(NC(=O)CCCSc2nc3ccccc3[nH]2)cc1	4	-2	-3	-1	-5	-2
O=C(COC(=O)c1cccc(S(=O)(=O)N2CCCC2)c1)Nc1ccc(Cl)cc1	-3	.	1	.	.	.
c1ccc(CCn2nnnc2CN2CCCc3ccccc32)cc1	-17	-1	68*	0	-3	-3
CCOP(=O)(OCC)C(Nc1cccc([N+](=O)[O-])c1)c1ccccc1 (centres undefined)	84*	-1	0	0	-3	-2
CN(CC1CCCO1)S(=O)(=O)c1ccc(C(=O)Nc2ccc(S(N)(=O)=O)cc2)cc1 (centres undefined)	-12	.	-1	.	2	4.8*
CCCc1cc(=O)[nH]c(SCC(=O)Nc2cccc(S(=O)(=O)N3CCCCC3)c2)n1	4	.	-2	.	.	.
CC(=O)N1CCOc2ccc(S(=O)(=O)NCc3ccc(Cl)cc3)cc21	-16	.	-1	.	0	-2
Cc1cc2nc(/C(C#N)=C\c3ccc(-c4ccccc4C(=O)O)o3)[nH]c2cc1C	-63	.	100*	.	3	0
CC(OC(=O)CC1CCCC1)C(=O)Nc1ccc(Cl)cn1 (centres undefined)	2	.	-1	.	.	.
CC(=O)Nc1cccc(NC(=O)c2cc(-c3cccnc3)nc3ccc(Br)cc23)c1	-26	5	3	1	0	5.2*
CCN(CCn1cccn1)C(=O)CCc1nnc(CCCc2ccccc2)o1	6	44*	-1	26*	-6	-2
O=C(CN(C(=O)CCC(=O)Nc1nccs1)c1ccc(F)cc1)NCCc1ccccc1	-31	.	3	.	-3	-4
COc1ccccc1NC(=S)NC(=O)c1c(-c2ccccc2Cl)noc1C	-15	0	4	0	-7	-3
O=C(NNC(=O)c1ccccc1Cl)c1ccc(-n2cncn2)c([N+](=O)[O-])c1	1	.	-1	.	.	.
COc1ccccc1C(=O)NC(CCSC)C(=O)OCC(=O)N1CCN(S(=O)(=O)c2ccc(C)cc2)CC1 (centres undefined)	8	.	1	.	.	.
O=C(COc1ccc2c3c(c(=O)oc2c1)CCC3)N[C@@H](CSCc1ccccc1)C(=O)O	7	.	-2	.	1	-6
Nc1ccc2nc(-c3ccccc3)cnc2c1	-53	.	66*	.	.	.
CCOCCCNc1nc2c(C)cccn2c(=O)c1/C=C1\SC(=S)N(C(C)CC)C1=O (centres undefined)	-77	20*	109*	8	0	1
Cc1nn(-c2ccccc2)c(Cl)c1/C=N/NC(=O)c1[nH]ncc1Br	-4	.	0	.	-5	-3
Cc1oc2c(cc(NS(=O)(=O)c3ccc(F)cc3)c3ccccc32)c1C(=O)O	6	.	2	.	-3	5.8*
